What was measured:
[1] = tested on: MT4; test: Dose required to reduce the viability of mock-infected cells by 50%; type: functional; conditions: Homo sapiens
In short: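 Mock-infected MT-4 cells (1×10^4 per well) were exposed to compound dilutions in parallel with the antiviral assay. After 4 days at 37 °C, viability was measured by MTT. CC50 is the dose reducing viable cell number by 50%.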

[2] = tested on: MT4; test: (§1) Inhibitory activity against resistant HIV-1 strain NevR was determined.; type: functional, Homo sapiens
[3] = tested on: H9; test: Ability to inhibit HIV-1 multiplication in chronically infected H9/IIIB cells; type: functional, cell-based; conditions: Homo sapiens
In short: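 Value taken as compound dose lowering infectious HIV-1 titer by 1 log in chronically infected H9/IIIB cells. Titer was read in C8166 cells by limiting dilution (1:2, 4 replica wells per dilution), with light-microscope scoring of cytopathicity after 4 days, expressed as CCID50/mL. Data are means of three separate experiments.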

[4] = tested on: C8166; test: Ability to inhibit HIV-2 multiplication in acutely infected C8166 cells; type: functional, cell-based; conditions: Homo sapiens
In short: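 C8166 cells (1×10^4 per well) in RPMI 1640 with 10% FCS were infected with 1000 CCID50 of HIV-2 ROD, alongside serial compound dilutions from DMSO stock. After 5 days at 37 °C, viable cells were counted by MTT. EC50 is the dose giving 50% protection from virus-induced cytopathicity. Data are means of three experiments.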

[5] = tested on: MT4; test: (§2) Inhibitory activity against resistant HIV-1 strain MC639r was determined.; type: functional, Homo sapiens
[6] = biological target: Human immunodeficiency virus type 1 reverse transcriptase (Human immunodeficiency virus 1, UniProt Q72547); test: Compound concentration required to inhibit the HIV-1 recombinant Reverse transcriptase (rRT) activity by 50%.
[7] = tested on: Human immunodeficiency virus type 1; test: Selectivity index is the ratio of CC50 to EC50; conditions: Human immunodeficiency virus 1
[8] = tested on: MT4; test: Dose required to achieve 50% protection of MT-4 cells from the HIV-1 induced cytopathogenicity in HIV-1 infected MT-4 cells; conditions: Homo sapiens
[9] = tested on: MT4; test: as §2; type: functional, cell-based; conditions: Homo sapiens
[10] = tested on: MT4; test: as §1; type: functional, cell-based; conditions: Homo sapiens
[11] = tested on: MT4; test: Inhibitory activity against resistant HIV-1 strain Nevr was determined; type: functional, cell-based; conditions: Homo sapiens
[12] = tested on: MT4; test: Inhibitor activity against resistant HIV-1 strain MC639r was determined.; type: functional, cell-based; conditions: Homo sapiens

SMILES	CC50 [1]	EIC50 [2]	EC50 [3]	EC50 [4]	EIC50 [5]	IC50 [6]	Ratio [7]	EC50 [8]	EC50 [9]	EC50 [10]	EC50 [11]	EC50 [12]
Cc1cn([C@H]2C[C@H](N=[N+]=[N-])[C@@H](CO)O2)c(=O)[nH]c1=O [ZIDOVUDINE]	> 80 µM	0.013 µM	> 20 µM	0.015 µM	0.003 µM	–	–	–	–	–	–	–
CCC(C)Sc1nc(O)cc(Cc2cccc3ccccc23)n1 (stereo not given)	> 300 µM	–	> 100 µM	> 100 µM	–	8.1 µM	> 909	0.33 µM	2.1 µM	> 100 µM	–	–
Oc1cc(Cc2cccc3ccccc23)nc(SC2CCCC2)n1	> 300 µM	–	> 100 µM	> 100 µM	–	–	> 150	2 µM	–	> 100 µM	> 100 µM	–
CCC(C)Sc1nc(O)c(C)c(COc2ccccc2)n1 (stereo not given)	60 µM	–	> 100 µM	> 100 µM	–	–	7	8.9 µM	–	> 100 µM	–	> 100 µM
Oc1cc(Cc2ccc3ccccc3c2)nc(SC2CCCCC2)n1	> 300 µM	–	> 100 µM	> 100 µM	–	33.1 µM	> 128	1.7 µM	20 µM	> 100 µM	–	–
